Legend:
[1] = target: T1, Alpha-1A adrenergic receptor (Homo sapiens, UniProt P35348); assay: Binding affinity towards Alpha-1A adrenergic receptor
T1 sequence (P35348 whole entry): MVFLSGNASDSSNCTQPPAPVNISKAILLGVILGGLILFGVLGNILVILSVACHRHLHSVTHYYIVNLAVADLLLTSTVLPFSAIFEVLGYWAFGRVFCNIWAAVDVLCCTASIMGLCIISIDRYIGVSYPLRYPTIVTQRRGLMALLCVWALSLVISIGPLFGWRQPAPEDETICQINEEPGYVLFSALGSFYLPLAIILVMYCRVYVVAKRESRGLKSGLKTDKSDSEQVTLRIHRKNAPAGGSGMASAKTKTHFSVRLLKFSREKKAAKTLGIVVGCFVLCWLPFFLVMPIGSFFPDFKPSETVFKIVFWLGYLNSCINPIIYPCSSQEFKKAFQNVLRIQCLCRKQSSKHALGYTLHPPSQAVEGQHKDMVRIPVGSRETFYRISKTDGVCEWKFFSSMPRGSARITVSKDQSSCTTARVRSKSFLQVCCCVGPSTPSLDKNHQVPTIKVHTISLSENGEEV
Summary of the method: (§1)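 Human α1A-, α1B- or α1D-AR stably expressed in HEK293 cells (calcium phosphate transfection, subclones chosen for high expression); membranes from scraped, homogenized cells spun at 30000g. Three experiments in duplicate, mean ± SE.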

[2] = target: T2, Alpha-1D adrenergic receptor (Homo sapiens, UniProt P25100); assay: Binding affinity towards Alpha-1D adrenergic receptor; summary of the method: as §1
T2 sequence (P25100 whole entry): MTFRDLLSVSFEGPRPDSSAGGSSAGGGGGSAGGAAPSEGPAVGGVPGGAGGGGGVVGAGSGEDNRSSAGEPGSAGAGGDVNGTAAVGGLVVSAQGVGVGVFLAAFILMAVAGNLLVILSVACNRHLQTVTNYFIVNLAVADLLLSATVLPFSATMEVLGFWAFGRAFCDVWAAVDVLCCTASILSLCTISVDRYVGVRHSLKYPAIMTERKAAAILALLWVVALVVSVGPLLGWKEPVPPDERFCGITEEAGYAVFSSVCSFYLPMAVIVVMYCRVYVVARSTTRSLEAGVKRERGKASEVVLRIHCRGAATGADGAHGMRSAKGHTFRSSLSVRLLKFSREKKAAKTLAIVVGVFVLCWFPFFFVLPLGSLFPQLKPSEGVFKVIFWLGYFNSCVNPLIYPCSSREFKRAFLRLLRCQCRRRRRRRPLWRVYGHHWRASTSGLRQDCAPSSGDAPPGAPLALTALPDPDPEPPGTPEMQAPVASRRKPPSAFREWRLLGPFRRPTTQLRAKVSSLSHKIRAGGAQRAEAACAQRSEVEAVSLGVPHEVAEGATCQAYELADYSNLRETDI

[3] = target: T3, Alpha-1B adrenergic receptor (Homo sapiens, UniProt P35368); assay: In vitro binding affinity at human Alpha-1B adrenergic receptor.; summary of the method: as §1
T3 sequence (P35368 whole entry): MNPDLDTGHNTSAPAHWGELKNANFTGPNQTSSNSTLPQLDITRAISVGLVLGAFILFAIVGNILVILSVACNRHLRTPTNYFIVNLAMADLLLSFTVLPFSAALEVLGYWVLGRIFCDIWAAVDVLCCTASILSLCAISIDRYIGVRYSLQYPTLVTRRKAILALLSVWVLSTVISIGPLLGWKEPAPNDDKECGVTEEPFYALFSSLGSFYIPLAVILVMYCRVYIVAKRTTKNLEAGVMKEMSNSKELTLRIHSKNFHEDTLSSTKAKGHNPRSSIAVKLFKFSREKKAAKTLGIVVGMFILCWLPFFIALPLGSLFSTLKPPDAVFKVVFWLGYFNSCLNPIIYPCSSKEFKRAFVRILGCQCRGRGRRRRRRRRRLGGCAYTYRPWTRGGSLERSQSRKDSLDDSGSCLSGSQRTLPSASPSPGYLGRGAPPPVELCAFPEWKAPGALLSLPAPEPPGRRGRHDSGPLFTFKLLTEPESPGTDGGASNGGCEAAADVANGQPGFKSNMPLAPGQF

[4] = target: T2, Alpha-1D adrenergic receptor; assay: In vitro binding affinity at human Alpha-1D adrenergic receptor.; summary of the method: as §1
Rattus norvegicus = species on record: Rattus norvegicus; assay: Inhibition of [3H]inositol Phosphate formation by 100 uM norepinephrine in rat hippocampal slices.; format: functional, Hippocampus
Summary of the method: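 Rat hippocampal slices equilibrated in Krebs-Henseleit buffer (pH 7.4, 95% O2/5% CO2) at 37 °C for 30 min, labeled 60 min with 0.3 µM myo-[2-3H]inositol. LiCl 7 mM added, then 100 µM norepinephrine 10 min later, test compound (1 µM) 5 min before agonist. After 60 min, stopped with chloroform/methanol; [3H]inositol monophosphate isolated by anion exchange, dpm/mg protein, ≥4 determinations.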

[5] = target: T1, Alpha-1A adrenergic receptor; assay: In vitro binding affinity at human Alpha-1A adrenergic receptor.; summary of the method: as §1
[6] = target: Adrenergic receptor alpha-1 (Homo sapiens) (UniProt P35348+P25100+P35368); assay: Selectivity for alpha 1A-Adrenergic receptors compared to 1D-Adrenergic receptors.; format: protein assay

| SMILES | Ki [1] [nM] | Ki [2] [nM] | Ki [3] [nM] | also measured |
| --- | --- | --- | --- | --- |
| COc1ccccc1N1CCN(Cn2nc(-c3ccccc3)c3c(C)onc3c2=O)CC1 | – | – | – | Ki [4]: 316 nM |
| COc1ccccc1N1CCN(CCCn2cnc3c4ccccc4nc-3c2O)CC1 | 16.6 | 16.2 | 162 | – |
| CC(C)c1ccc(N2CCN(CCn3c(=O)[nH]c4c([nH]c5ccccc54)c3=O)CC2)cc1 | – | 35.5 | 9550 | – |
| CC(C)c1ccc(N2CCN(CCn3cnc4c5ccccc5nc-4c3O)CC2)cc1 | > 10000 | > 10000 | > 10000 | – |
| COc1ccccc1N1CCN(CCn2c(C)nc3c4ccccc4nc-3c2O)CC1 | – | – | 20.9 | – |
| Cc1nc2c3ccccc3nc-2c(O)n1CCN1CCN(c2ccc(C(C)(C)C)cc2)CC1 | 603 | 97.7 | 2040 | – |
| C[C@H](CN1CCN(c2cc(F)c(F)cc2F)CC1)N1C(=O)CC2(CCCC2)CC1=O | – | – | – | Ki [5]: 294 nM; Ki [4]: 1.6 nM |
| COc1cc2c(cc1O)CCN1Cc3c(ccc(O)c3OC)C[C@@H]21 | – | – | 360 | Ki [5]: 616 nM; Ki [4]: 25 nM; Ratio [6]: 24.6 |
| COc1ccccc1N1CCN(CCCn2c(C)nc3c4ccccc4nc-3c2O)CC1 | 4.9 | 2.57 | 26.9 | – |
| C=Cc1sc2ccc(Cl)c3c2c1CN(C)CC3 | – | – | – | Ratio [6]: 22.5 |
| CC(C)(C)c1ccc(N2CCN(CCn3c(=O)[nH]c4c([nH]c5ccccc54)c3=O)CC2)cc1 | – | – | – | inhibition at 1 µM [1]: 8%; Activity (Rattus norvegicus): 10390 dpm (mg of protein)-1 |
| CCCCc1ccc(N2CCN(CCn3c(=O)[nH]c4c([nH]c5ccccc54)c3=O)CC2)cc1 | – | 245 | – | – |
| CCc1nc2c3ccccc3nc-2c(O)n1CCN1CCN(c2ccccc2OC)CC1 | 49 | 6.92 | 245 | – |
| CCOc1ccccc1N1CCN(CCn2cnc3c4ccccc4nc-3c2O)CC1 | 9.77 | 6.03 | 61.7 | – |
| O=c1[nH]c2c([nH]c3ccccc32)c(=O)n1CCN1CCN(c2ccc(C3CCCCC3)cc2)CC1 | – | – | – | inhibition at 1 µM [1]: 7% |
| COc1ccccc1N1CCN(CCn2cnc3c4ccccc4nc-3c2O)CC1 | 1.41 | 0.724 | 13.8 | – |
| COc1ccccc1C1CCN(CCn2c(=O)[nH]c3c([nH]c4ccccc43)c2=O)CC1 | 1.55 | 0.933 | 2.88 | – |

Second part, led by results:

| Ki [1] [nM] | Ki [2] [nM] | Ki [3] [nM] | SMILES | also measured |
| --- | --- | --- | --- | --- |
| > 10000 | > 10000 | > 10000 | Cc1nc2c3ccccc3nc-2c(O)n1CCN1CCN2c3ccccc3OCC2C1 (configuration not stated) | – |
| 7.24 | 1.58 | 14.5 | CCOc1ccccc1N1CCN(CCn2c(=O)[nH]c3c([nH]c4ccccc43)c2=O)CC1 | – |
| 7940 | 126 | 7760 | O=c1[nH]c2c([nH]c3ccccc32)c(=O)n1CCN1CCN2c3ccccc3OCC2C1 (configuration not stated) | – |
| 10.7 | 12.6 | 27.5 | CCc1nc2c3ccccc3nc-2c(O)n1CCCN1CCN(c2ccccc2OC)CC1 | – |
| > 10000 | > 10000 | > 10000 | CC(C)(C)c1ccc(N2CCN(CCn3cnc4c5ccccc5nc-4c3O)CC2)cc1 | – |
| – | – | 1.82 | COc1ccccc1N1CCN(CCn2c(=O)[nH]c3c([nH]c4ccccc43)c2=O)CC1 | Activity (Rattus norvegicus): 3987 dpm (mg of protein)-1 |
| 3550 | 1700 | 4070 | Cc1nc2c3ccccc3nc-2c(O)n1CCN1CCN(c2ccc(C(C)C)cc2)CC1 | – |
| – | 126 | – | CC(C)c1ccc(N2CCN(CCn3c(=O)[nH]c4c(sc5ccccc54)c3=O)CC2)cc1 | – |
| 4.68 | 3.63 | 2.57 | O=c1[nH]c2c([nH]c3ccccc32)c(=O)n1CCN1CCN(c2ccccc2Cl)CC1 | – |
| 8.91 | 0.631 | 11.7 | O=c1[nH]c2c([nH]c3ccccc32)c(=O)n1CCN1CCN(c2ccccc2O)CC1 | – |
| – | – | 31.1 | COc1ccccc1N1CCN(CCn2nc(-c3ccccc3)c3c(C)onc3c2=O)CC1 | Ki [5]: 1.4 nM; Ki [4]: 1.5 nM; Ratio [6]: 0.9 |
| – | 60.3 | – | CCC(C)c1ccc(N2CCN(CCn3c(=O)[nH]c4c([nH]c5ccccc54)c3=O)CC2)cc1 (configuration not stated) | – |
| – | 10 | – | N#CCc1ccc(N2CCN(CCn3c(=O)[nH]c4c([nH]c5ccccc54)c3=O)CC2)cc1 | – |
